The values that follow come from PubChem BioAssay AID588713 (Southern Research Specialized Biocontainment Screening …, 2011).

Calls of active or inactive are those of the source.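 The calls were made as follows: active = log virus titer change below -1, over tenfold drop in progeny titer versus untreated infected control; inactive = the rest.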

For this assay, the system named is HEp-2 cells, RSV plaque reduction, virus titer. Description: antiviral effect on respiratory syncytial virus yield – cell-based, plaque reduction, set 4 (AID 588713). The conditions noted are these: at 10 µM; active compounds read low. In short, it runs like this: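 assay system = RSV-infected HEp-2 cells | doses = test compound with 0.5% DMSO final | also added = RSV Long, MOI 0.1 | detection = neutral red-stained plaques on HEp-2 monolayers | timing = 2 h infection, then 48 h compound exposure at 37 °C | evaluation = progeny virus titer in serially diluted 48 h supernatants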

Turning to `COCCCNC(=O)c1ccc(Cn2c(=O)c3ccccc3n(Cc3ccc([N+](=O)[O-])cc3)c2=O)cc1`, the log virus titer change is less than -6.18.

With `O=C(O)c1ccc(Cn2c(=O)n(Cc3ccc(C(=O)NCC4COC4)cc3)c(=O)c3ccccc32)cc1`, the log virus titer change is 0.68 (inactive).

With `CC(C)c1ccc(Cn2c(=O)n(Cc3ccc(C(=O)NCc4ccco4)cc3)c(=O)c3ccccc32)cc1`, the log virus titer change is -2.83.

Consider `CN(C)c1ccc(Cn2c(=O)n(Cc3ccc(C(=O)NCC4COC4)cc3)c(=O)c3ccccc32)cc1`, for which the log virus titer change was less than -6.18.
